# Data from ChEMBL document CHEMBL1143758, “Antitumor studies. part 3: design, synthesis, antitumor activity, and molecular docking study of novel 2-methylthio-, 2-amino-, and 2-(N-substituted amino)-10-alkyl-2-deoxo-5-deazaflavins” (Bioorg Med Chem, 2007).
# Key:
# KB = experiment: Antitumor activity against human KB cells by modified MTT assay; assay type: functional, cell-based
# CCRF-HSB-2 = experiment: Antitumor activity against human CCRF-HSB2 cells by modified MTT assay; assay type: functional, cell-based
# Human alphaherpesvirus 1 = experiment: Antiviral activity against HSV1 in HELF cells assessed as reduction of virus plaque formation; assay type: functional; details: Human alphaherpesvirus 1, HELF; read-out: ED50 (the source's name)
# In short: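 In vitro plaque-reduction test against HSV-1, run with an acyclovir positive control. The value is reported as ED50, the minimum concentration that reduces virus plaque formation by 50%.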
Compound,IC50 (KB),IC50 (CCRF-HSB-2),EC50 (Human alphaherpesvirus 1)
Cn1c2nc(N3CCCCC3)nc(=O)c-2cc2cc(Cl)ccc21,82.6 µg/mL,69.4 µg/mL,
CCn1c2nc(NCCO)nc(=O)c-2cc2ccccc21,14 µg/mL,11.3 µg/mL,
CN(CCO)c1nc2n(C)c3ccccc3cc-2c(=O)n1,34.3 µg/mL,34.9 µg/mL,
COc1ccc2cc3c(=O)nc(SC)nc-3n(C)c2c1,7.69 µg/mL,5.92 µg/mL,
CN(C)c1nc2n(C)c3ccc(Cl)cc3cc-2c(=O)n1,58.5 µg/mL,46.4 µg/mL,
Cn1c2nc(N3CCOCC3)nc(=O)c-2cc2ccccc21,68.1 µg/mL,> 100 µg/mL,
CN1CCN(c2nc3n(C)c4ccccc4cc-3c(=O)n2)CC1,8.44 µg/mL,5.9 µg/mL,
Cc1cc2cc3c(=O)nc(N4CCOCC4)nc-3n(C)c2cc1C,8.8 µg/mL,6 µg/mL,
CCn1c2nc(SC)nc(=O)c-2cc2cc(C)ccc21,1.73 µg/mL,1.82 µg/mL,4 µg/mL
CCn1c2nc(N(C)CCO)nc(=O)c-2cc2ccccc21,23.5 µg/mL,26.3 µg/mL,
CSc1nc2n(C)c3cc(C)c(C)cc3cc-2c(=O)n1,11.4 µg/mL,7.06 µg/mL,
CSc1nc2n(C)c3c(C)cccc3cc-2c(=O)n1,12 µg/mL,15.3 µg/mL,
CSc1nc2n(C)c3ccc(Cl)cc3cc-2c(=O)n1,21.5 µg/mL,9.87 µg/mL,
COc1ccc2c(c1)cc1c(=O)nc(N(C)C)nc-1n2C,23.6 µg/mL,35.6 µg/mL,
COc1ccc2c(c1)cc1c(=O)[nH]c(=O)nc-1n2C,10 µg/mL,37.1 µg/mL,
Cn1c2nc(N)nc(=O)c-2cc2ccccc21,17.9 µg/mL,13.7 µg/mL,
Cn1c2nc(N3CCCCC3)nc(=O)c-2cc2ccccc21,32 µg/mL,24.7 µg/mL,
COc1ccc2c(c1)cc1c(=O)nc(N3CCOCC3)nc-1n2C,38.3 µg/mL,24.5 µg/mL,
COc1ccc2c(c1)cc1c(=O)nc(SC)nc-1n2C,9.82 µg/mL,9.27 µg/mL,

# Further lines, results first:
IC50 (KB),IC50 (CCRF-HSB-2),EC50 (Human alphaherpesvirus 1),Compound
27 µg/mL,12.6 µg/mL,,COc1ccc2c(c1)cc1c(=O)nc(N3CCN(C)CC3)nc-1n2C
50.8 µg/mL,27.7 µg/mL,,CCn1c2nc(N3CCOCC3)nc(=O)c-2cc2cc(C)ccc21
36 µg/mL,39 µg/mL,,COc1ccc2cc3c(=O)nc(N(C)CCO)nc-3n(C)c2c1
7.31 µg/mL,6.04 µg/mL,,CCCCNc1nc2n(C)c3ccccc3cc-2c(=O)n1
1.97 µg/mL,1.91 µg/mL,0.8 µg/mL,CSc1nc2n(C)c3ccccc3cc-2c(=O)n1
44.5 µg/mL,14.3 µg/mL,,Cc1ccc2c(c1)cc1c(=O)nc(N)nc-1n2C
25.1 µg/mL,9.5 µg/mL,,CCn1c2nc(N(C)CCO)nc(=O)c-2cc2cc(C)ccc21
1 µg/mL,1.64 µg/mL,4 µg/mL,CCn1c2nc(N)nc(=O)c-2cc2ccccc21
7.9 µg/mL,8.9 µg/mL,,CCCCCCCCNc1nc2n(C)c3ccccc3cc-2c(=O)n1
3.96 µg/mL,1.96 µg/mL,,CCn1c2nc(N(C)C)nc(=O)c-2cc2ccccc21
32.7 µg/mL,25.2 µg/mL,,Cc1ccc2c(c1)cc1c(=O)nc(N3CCCCC3)nc-1n2C
20.1 µg/mL,22.6 µg/mL,,CN(C)c1nc2n(C)c3ccccc3cc-2c(=O)n1
52.7 µg/mL,96.1 µg/mL,,Cn1c2nc(N3CCOCC3)nc(=O)c-2cc2cc(Cl)ccc21
9.27 µg/mL,9.57 µg/mL,,CSc1nc2n(C)c3ccc(C)cc3cc-2c(=O)n1
8.75 µg/mL,4.84 µg/mL,20 µg/mL,COc1ccc(OC)c2c1cc1c(=O)nc(SC)nc-1n2C
16.6 µg/mL,7.4 µg/mL,,CN1CCN(c2nc3n(C)c4ccc(Cl)cc4cc-3c(=O)n2)CC1
24.8 µg/mL,16.4 µg/mL,,Cc1ccc2c(c1)cc1c(=O)nc(N(C)C)nc-1n2C
5.42 µg/mL,7.07 µg/mL,20 µg/mL,CCn1c2nc(SC)nc(=O)c-2cc2ccccc21
